Test results taken from ChEMBL document CHEMBL1137907, “Anticancer activity of 3-O-acyl and alkyl-(-)-epicatechin derivatives” (Bioorg Med Chem Lett, 2004).

Tests used:
[1] = tested on: SK-OV-3; experiment: In vitro inhibitory concentration against SKOV3 cell line in MTT assay was determined after 3 days incubation; format: functional, cell-based; details: Homo sapiens, SK-OV-3, 72 h
Summary of the method: (§1)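 MTT viability read-out in 96-well format, per Mosmann's method. Values are means of three experiments.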

[2] = tested on: U373 MG; experiment: In vitro inhibitory concentration against U373MG cell line in MTT assay was determined after 3 days incubation; format: functional, cell-based, U-373MG ATCC; details: Homo sapiens, 72 h; summary of the method: as §1
[3] = tested on: PC-3; experiment: In vitro inhibitory concentration against PC-3 cell line in MTT assay was determined after 3 days incubation; format: functional, cell-based; details: Homo sapiens, PC-3, 72 h; summary of the method: as §1

Row | SMILES | IC50 [1] | IC50 [2] | IC50 [3]
1 | O=C(O[C@@H]1Cc2c(O)cc(O)cc2O[C@@H]1c1ccc(O)c(O)c1)c1cc(F)c(F)c(F)c1 | 61 µM | 59.2 µM | 71.9 µM
2 | COc1cc(C(=O)O[C@@H]2Cc3c(O)cc(O)cc3O[C@@H]2c2ccc(O)c(O)c2)cc(OC)c1OC | 50.1 µM | 57.2 µM | 51.3 µM
3 | COc1cc(CO[C@@H]2Cc3c(O)cc(O)cc3O[C@@H]2c2ccc(O)c(O)c2)cc(OC)c1OC | 38.2 µM | 29.8 µM | 32.5 µM
4 | Oc1cc(O)c2c(c1)O[C@H](c1ccc(O)c(O)c1)[C@H](O)C2 [(-)-EPICATECHIN] | > 500 µM | > 500 µM | > 500 µM
5 | O=C(O[C@@H]1Cc2c(O)cc(O)cc2O[C@@H]1c1ccc(O)c(O)c1)c1cc(O)c(O)c(O)c1 [EPICATECHIN GALLATE] | 185 µM | 157 µM | 168 µM
6 | O=C(O[C@@H]1Cc2c(O)cc(O)cc2O[C@@H]1c1ccc(O)c(O)c1)c1cc(F)cc(F)c1 | 78.2 µM | 64.5 µM | 58.7 µM
7 | O=C(O[C@@H]1Cc2c(O)cc(O)cc2O[C@@H]1c1ccc(O)c(O)c1)c1ccc(OC(F)(F)F)cc1 | 47.3 µM | 50.3 µM | 45.2 µM
